RBBP9 inhibitor = human RBBP9 hydrolase inhibition; recombinant RBBP9, FP-Rh probe fluorescence polarization; 220,000 tested, 0.2% active; inhibition, % at 7.94 µM; AID 1515;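 active means inhibition above the campaign mean of all tested compounds plus 3 SD, cut at about 14% in these data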
Target sequence (O75884 whole entry, looked up): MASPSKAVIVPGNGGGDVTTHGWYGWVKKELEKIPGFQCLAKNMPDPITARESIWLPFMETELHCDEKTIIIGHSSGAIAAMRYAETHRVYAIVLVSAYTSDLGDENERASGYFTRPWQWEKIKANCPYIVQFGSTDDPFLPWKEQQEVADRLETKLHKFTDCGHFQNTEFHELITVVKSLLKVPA
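Test system: recombinant human RBBP9; Timing: 30 min then 45 min, 25 °C; Detection: fluorescence polarization; Control set: RBBP9 with DMSO as uninhibited control, no-protein wells as full inhibition; Compound dosing: one concentration, 7.94 µM nominal, 0.794% DMSO; Probe or stimulus: FP-Rh activity-based probe, 375 nM before mixing.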
zVAD death inh = L929 zVAD cell death inhibition; L929 zVAD necroptosis rescue, ATP luminescence, 24 h; with zVAD 60 µM; viability rescue, % at 10 µM; 220,000 tested, 0.38% active;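 active means activation, scaled between plate controls, above about 75%, limit read from the data; inactive means activation under that limit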
M18AAP inhibitor = PfM18AAP enzyme inhibition | recombinant PfM18AAP, H-Glu-NHMec fluorogenic cleavage | inhibition, % at 7.35 µM | 290,000 tested, 1.2% active;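 active means inhibition above the campaign mean inhibition over all tested compounds plus 3 SD, cut at about 28% in these data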
TNF death inh = inhibitors of TNF-alpha induced necroptosis in Jurkat FADD-/- cells | Jurkat FADD-/- TNF necroptosis rescue, ATP luminescence, 24 h; 0 = TNF only, 100 = no-TNF cells | activation (protection from cell death), % at 10 µM | 220,000 tested, 0.068% active;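 active means activation, meaning protection from cell death, of at least 50% relative to plate controls; inactive means activation below 50%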;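 further: necroptosis triggered by 40 ng/mL TNF-alpha added together with compound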
Wee1 stabilizer = inhibitors of human Wee1 degradation; P30291; 220,000 tested, 1.2% active; reporter increase, % at 5 µM; HeLa Luc-Wee1K328M stability, luciferase luminescence; 100% = proteasome inhibitor MG132 effect;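 active means activation above the mean of all tested compounds plus 3 SD, set per screening run, cut at about 8.8% in these data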;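 further: cells exposed to compound for 20 h before luminescence read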
p97 inhibitor = blocks human p97 ATPase activity. 220,000 tested, 0.42% active. inhibition, % at 8 µM. AID 1481. recombinant p97 ATPase, Kinase-Glo ATP luminescence, 3 h; in the data active means inhibition above about 15%
Hits are given with their value. Only some compounds are listed: those with a hit (about 2.7% of all), similar ones and a draw of the others.

How did CCN(CC)C(=O)CSc1nnc([C@@H](N)C(C)C)o1 do in these assays?
RBBP9 inhibitor: inactive; zVAD death inh: inactive; M18AAP inhibitor: inactive; TNF death inh: inactive; Wee1 stabilizer: inactive; p97 inhibitor: inactive

What do the screens show for `COc1cccc(C(=O)C2CCCN(C/C=C/c3ccccc3OC)C2)c1` (centres undefined)?
RBBP9 inhibitor: inactive; zVAD death inh: inactive; M18AAP inhibitor: inactive; TNF death inh: inactive; Wee1 stabilizer: inactive; p97 inhibitor: inactive

Results for O=C(c1sc2ccccc2c1Cl)N(Cc1ccccc1Cl)C1CCS(=O)(=O)C1 (centres undefined) ?
RBBP9 inhibitor: inactive; zVAD death inh: inactive; M18AAP inhibitor: inactive; TNF death inh: inactive; Wee1 stabilizer: 9.4; p97 inhibitor: inactive

How did Cc1ccc(C(=O)OCCN(C)Cc2ccccc2)cc1 do in these assays?
RBBP9 inhibitor: inactive; zVAD death inh: inactive; M18AAP inhibitor: inactive; TNF death inh: inactive; Wee1 stabilizer: 9.2; p97 inhibitor: inactive

What do the screens show for `NC(=S)N/N=C/c1ccc2cccc(OCc3ccccc3)c2n1`?
M18AAP inhibitor: 44

What do the screens show for `O=C(Nc1cc(Cl)cc(Cl)c1)c1coc(=O)c(Br)c1`?
RBBP9 inhibitor: inactive; zVAD death inh: inactive; M18AAP inhibitor: inactive; TNF death inh: inactive; Wee1 stabilizer: 14; p97 inhibitor: inactive

Results for O=C(CSc1nnc(-c2ccncc2)o1)NC1CCCCC1 ?
RBBP9 inhibitor: inactive; zVAD death inh: inactive; M18AAP inhibitor: inactive; TNF death inh: inactive; Wee1 stabilizer: inactive; p97 inhibitor: inactive

What do the screens show for `O=C(Cc1ccccc1)NNC(=S)NC(=O)c1cccs1`?
RBBP9 inhibitor: inactive; zVAD death inh: inactive; M18AAP inhibitor: inactive; TNF death inh: inactive; Wee1 stabilizer: inactive; p97 inhibitor: inactive

Results for CC(=O)NCCNC(=O)c1ccc(CSc2nc3ccccc3s2)cc1 ?
M18AAP inhibitor: inactive

Results for CC(C)Cc1nnc(NC(=O)CCC(=O)N2CCN(c3ccccc3F)CC2)s1 ?
M18AAP inhibitor: inactive

What do the screens show for `CC(=O)N1CCOCCOCCN(C(C)=O)CCOCC1`?
RBBP9 inhibitor: inactive; zVAD death inh: inactive; M18AAP inhibitor: inactive; TNF death inh: inactive; Wee1 stabilizer: 11; p97 inhibitor: inactive

Results for O=c1c(-c2ccc(O)cc2O)coc2cc(O)cc(O)c12 ?
RBBP9 inhibitor: inactive; zVAD death inh: inactive; M18AAP inhibitor: inactive; TNF death inh: inactive; Wee1 stabilizer: inactive; p97 inhibitor: inactive

How did Cc1ccc(CNC(=O)COC(=O)c2ccc(S(=O)(=O)N(C)C)cc2)cc1 do in these assays?
RBBP9 inhibitor: inactive; zVAD death inh: inactive; M18AAP inhibitor: inactive; TNF death inh: inactive; Wee1 stabilizer: inactive; p97 inhibitor: inactive

How did COc1ccc(/C=N/NC(=O)c2[nH]c3ccc(Br)cc3c2-c2ccccc2)c(C(=O)O)c1OC do in these assays?
RBBP9 inhibitor: inactive; zVAD death inh: inactive; M18AAP inhibitor: inactive; TNF death inh: inactive; Wee1 stabilizer: inactive; p97 inhibitor: inactive

How did COCCn1c(SCC(=O)N2CCCCCC2)nnc1-c1ccco1 do in these assays?
M18AAP inhibitor: inactive

Results for CC(=O)NNC(=S)NC(=O)c1ccccc1 ?
RBBP9 inhibitor: inactive; zVAD death inh: inactive; M18AAP inhibitor: 48; TNF death inh: inactive; Wee1 stabilizer: inactive; p97 inhibitor: inactive

Results for CCN(CC)c1nc(SCC(=O)O)nc(N(CC)CC)n1 ?
RBBP9 inhibitor: inactive; zVAD death inh: inactive; M18AAP inhibitor: inactive; TNF death inh: inactive; Wee1 stabilizer: inactive; p97 inhibitor: 15

What do the screens show for `CCOc1ccc(N2CC(C(=O)NC3CCSC3=O)CC2=O)cc1` (centres undefined)?
M18AAP inhibitor: inactive

Results for CC[n+]1c(/C=C/Nc2ccccc2)sc2ccccc21 ?
RBBP9 inhibitor: inactive; zVAD death inh: inactive; M18AAP inhibitor: 30; TNF death inh: inactive; Wee1 stabilizer: inactive; p97 inhibitor: inactive

Assay outcomes: PubChem BioAssay, several laboratories
